Assay [1] has as its target T1, MRGPRX2 mutants (Homo sapiens, UniProt Q96LB1, I135A).
T1 sequence (Q96LB1 1-330 I135A): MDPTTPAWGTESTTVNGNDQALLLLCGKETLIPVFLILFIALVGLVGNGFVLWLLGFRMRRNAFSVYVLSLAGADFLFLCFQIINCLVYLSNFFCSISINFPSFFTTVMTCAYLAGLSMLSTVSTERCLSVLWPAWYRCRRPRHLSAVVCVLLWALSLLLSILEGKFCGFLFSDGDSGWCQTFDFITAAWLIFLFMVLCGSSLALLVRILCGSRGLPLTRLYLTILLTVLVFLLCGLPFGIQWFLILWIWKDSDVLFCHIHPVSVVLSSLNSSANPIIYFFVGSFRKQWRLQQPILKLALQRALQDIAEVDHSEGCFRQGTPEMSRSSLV
Kind of assay: BRET2 Gi1 activation, MRGPRX2 mutants. The note with it: MRGPRX2 I135(ICL2)A. In kind it is cell-based. A general note: In BRET a luciferase serves as donor, and the signal depends on an acceptor being close.

Assay [2] deals with MRGPRX2 mutants. Kind of assay: BRET2 Gi1 activation, MRGPRX2 mutants. The format is cell-based, human. The settings on record: MRGPRX2 R214A, L216A.
In assay [3] the target is T1, MRGPRX2 mutants. Briefly: BRET2 Gq activation, MRGPRX2 mutants. In kind it is cell-based. The settings on record: MRGPRX2 I135(ICL2)A.
Assay [4] relates to MRGPRX2 mutants. Kind of assay: BRET2 Gq activation, MRGPRX2 mutants. The format is cell-based, human.
Assay [5] has as its target MRGPRX4 mutants (Homo sapiens, UniProt Q96LA9, Y130A). Kind of assay: BRET2 Gq activation, MRGPRX4 mutants. The format is cell-based. The settings on record: MRGPRX4 Y130(ICL2)A.
For assay [6], the system named is MRGPRX4 mutants. Briefly: BRET2 Gq activation, MRGPRX4 mutants. In kind it is cell-based, human. The settings on record: MRGPRX4 pocket mutants.
Assay [7] has as its target MRGPRX4 Leu83Ser (Homo sapiens, UniProt Q96LA9, L83S). Kind of assay: Agonist potency at MRGPRX4 Leu83Ser variant. The format is cell-based.
For assay [8], the system named is Kir6.2/SUR1 potassium channel. Kind of assay: Whole-cell electrophysiology, Kir6.2/SUR1 current inhibition in HEK293 cells. The format is cell-based, human.
For assay [9], the system named is 320 GPCRs. Briefly: PRESTO-Tango GPCRome screening. The format is cell-based. The note with it: 3 μM. A digest of the protocol: (§1)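 HTLA cells in DMEM + 1% dialyzed FBS were PEI-transfected in-plate with PRESTO-Tango receptor DNA (17 ng/well). After overnight culture, test compound at 3 μM final was added for 18–20 h without medium change. Luminescence read 20 min after Bright-Glo. Assay control: D2 receptor with 0.1 mM quinpirole. Output is fold over basal RLU (n=4 technical replicates); receptors exceeding 3-fold basal were repeated as full dose–response.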

Assay [10] deals with MRGPRX1 (Homo sapiens, UniProt Q96LB2). Kind of assay: PRESTO-Tango single-point and concentration-response assay at MRGPRX1. The format is cell-based. In outline:
as §1

Assay [11] has as its target MRGPRX4 (Homo sapiens, UniProt Q96LA9). Briefly: FLIPR Ca2+ assay, agonist mode, MRGPRX4 stable cells. In kind it is cell-based. The note with it: read-out: EC50, MRGPRX4 agonist.
The test system of assay [12] is MRGPRX4. The settings on record: previously identified; cited from earlier work.
Assay [13] concerns the target T2, MRGPRX2 mutants (Homo sapiens, UniProt Q96LB1, W243A).
T2 sequence (Q96LB1 1-330 W243A): T1 sequence (Q96LB1 1-330 I135A) with A135I, W243A
Briefly: BRET2 Gq activation, MRGPRX2 mutants. The settings on record: MRGPRX2 W243A. In kind it is cell-based.

Assay [14] deals with T3, MRGPRX2 mutants (Homo sapiens, UniProt Q96LB1, F170A).
T3 sequence (Q96LB1 1-330 F170A): T1 sequence (Q96LB1 1-330 I135A) with A135I, F170A
Briefly: BRET2 Gq activation, MRGPRX2 mutants. In kind it is cell-based. The note with it: MRGPRX2 F170(ECL2)A.

Numbering of substitutions follows the chain as printed.

The values that follow come from article PMC9150435 (Nature, 2021).

MRGPRX1, sequence (Q96LB2 whole entry): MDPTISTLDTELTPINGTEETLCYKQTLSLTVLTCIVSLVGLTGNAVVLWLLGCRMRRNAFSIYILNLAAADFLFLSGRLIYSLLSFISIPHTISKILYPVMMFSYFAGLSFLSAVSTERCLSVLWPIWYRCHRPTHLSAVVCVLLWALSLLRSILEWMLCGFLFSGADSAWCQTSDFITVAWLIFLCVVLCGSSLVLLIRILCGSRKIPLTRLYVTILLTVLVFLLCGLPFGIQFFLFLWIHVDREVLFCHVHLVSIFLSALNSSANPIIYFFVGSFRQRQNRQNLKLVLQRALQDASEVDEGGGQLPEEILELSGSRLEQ
MRGPRX4 Leu83Ser, sequence (Q96LA9 whole entry L83S): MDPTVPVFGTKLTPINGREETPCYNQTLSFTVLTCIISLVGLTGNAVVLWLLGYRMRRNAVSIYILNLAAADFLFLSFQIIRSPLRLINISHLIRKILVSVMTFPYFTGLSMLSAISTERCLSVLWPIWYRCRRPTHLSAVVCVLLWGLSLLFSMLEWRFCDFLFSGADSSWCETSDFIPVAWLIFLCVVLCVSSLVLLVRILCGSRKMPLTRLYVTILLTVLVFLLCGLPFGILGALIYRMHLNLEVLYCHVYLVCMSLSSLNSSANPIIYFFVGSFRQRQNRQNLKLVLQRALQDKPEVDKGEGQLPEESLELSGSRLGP
MRGPRX4 mutants (Homo sapiens, UniProt Q96LA9, Y130A), sequence (Q96LA9 whole entry Y130A): as the sequence (Q96LA9 whole entry L83S) above, with S83L, Y130A counted along it
MRGPRX4 (Homo sapiens, UniProt Q96LA9), sequence (Q96LA9 whole entry): as the sequence (Q96LA9 whole entry L83S) above, with S83L counted along it

With `CN(C)[C@@H]1CCN(c2cc(-c3ccccc3)nc3ccnn23)C1` [(R)-ZINC-3573], the “effect of I135A mutation on stimulated Gi1 activation” value in [1] is “attenuate”. Moreover, the “effect of ICL3 mutations R214A and L216A on stimulated Gi1 activation” value in assay [2] was “impairs”. Moreover, the “effect of I135A mutation on stimulated Gq activation” value in assay [3] is recorded as “greatly reduced”. Further, in [4] (MRGPRX2 D184A, E164A), the “effect of D184A and E164A substitutions on agonist stimulated Gq activation” value is on record as “impaired the efficacy”. Also, the “effect of most alanine mutations in the (R)-ZINC-3573 pocket” value in [4] (MRGPRX2 pocket alanine mutants) is listed as “greatly reduced the efficacy”.

The EC50 is the midpoint of the concentration-response curve. With `C[C@]12CC3CC(C(=O)N[C@H](Cc4ccccc4)C(=O)O)(C1)C[C@@](C)(C3)C2` [MS47134], the “effect of Y130A mutation on agonist potency” value in assay [5] is reported as “reduced the agonist potency”. Also, the “effect of most mutations surrounding MS47134 on potency” value in [6] is “greatly affected its potency”. Moreover, in assay [7], the “effect of Leu83Ser mutation on agonist potency” value is listed as “greatly attenuated the potency”. In [8], the “selectivity over Kir6.2/SUR1 channel compared to nateglinide” value is on record as “higher selectivity”. The “improved selectivity for MRGPRX4 over the Kir6.2/SUR1 potassium channel” value in assay [8] (MRGPRX4 FLIPR vs Kir6.2/SUR1 current inhibition) was determined as 47 fold. Further, the “off-target agonist or antagonist activity across GPCRome” value in [9] was “activity only at MRGPRX4 and MRGPRX1”. The “activity against MRGPRX1 in concentration-response assay” value in assay [10] (full dose-response repeat) was “not replicated”. Besides, the “activity at MRGPRX1, fold of basal levels of relative luminescence units” value in assay [10] (single-point assay, 3 μM) is “more than 3 fold”. Further, in assay [11], the EC50 stood at 150 nM.

In the case of `CC(C)[C@H]1CC[C@H](C(=O)N[C@H](Cc2ccccc2)C(=O)O)CC1` [nateglinide], the “effect of Leu83Ser mutation on agonist potency” value in assay [7] is recorded as “greatly attenuated the potency”. In addition, the MRGPRX4 agonist potency entry in [12] is listed as “low micromolar agonist”.

Regarding cortistatin-14 (PCKNFFWKTFSSCK), the “effect of I135A mutation on stimulated Gi1 activation” value in assay [1] was “attenuate”. The “effect of ICL3 mutations R214A and L216A on stimulated Gi1 activation” value in assay [2] is given as “impairs”. In addition, the “effect of W243A mutation on agonist stimulated Gq activation” value in assay [13] is listed as “abolished the activity”. Moreover, the “effect of F170A mutation on agonist stimulated Gq activation” value in assay [14] is on record as “reduced the potency”. In addition, the “effect of I135A mutation on stimulated Gq activation” value in assay [3] is listed as “greatly reduced”.
